Six compounds from ChEMBL document CHEMBL1155635, “New cytotoxic sesquiterpenes from the gorgonian Isis hippuris” (2000) can be followed below.

Holding throughout (format): functional
In one assay the test system is A549. Put plainly: Cytotoxicity against human A549 cells by MTT method. As to conditions: read-out: ED50 (the source's name). The procedure, abridged: (§1)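 Modified MTT colorimetric assay. P-388 cells were a gift from an outside laboratory; A549 and HT-29 came from ATCC. Cells were treated at eight concentrations of pure compound, 50 to 5 × 10-6 µg/mL. Growth was expressed as percent of control incubations, run in triplicate. ED50 is the dose inhibiting cell growth by 50%.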
A general note: Tetrazolium assays rely on reduction of a dye to a coloured formazan, in cell work by metabolically active cells.

For another assay, the system named is HT-29. The assay can be described thus: Cytotoxicity against human HT29 cells by MTT method. As to conditions: for EC50: Homo sapiens, HT-29, read-out: ED50 (the source's name). The procedure, abridged: as §1
Another assay has as its system P388. Put plainly: Cytotoxicity against mouse P388 cells by MTT method. As to conditions: for EC50: Mus musculus, P388, read-out: ED50 (the source's name). Summed up:
as §1

≈ marks a conversion by molar mass, not a printed value.

For `C[C@@H]1CC(=O)[C@@]23[C@@H](C)C(C(=O)O)=C[C@]2(C)CC[C@@H]13` [SUBERGORGIC ACID], the EC50 in the assay on A549 is over 50 µg/mL; in the assay with HT-29, over 50 µg/mL; in the assay on P388, 13.3 µg/mL (≈ 53.6 µM).
As for `C[C@H]1CC[C@H]2[C@@H]3CC(=O)[C@H](C)[C@@]13CC2(C)C` [SUBEROSANONE], the EC50 with A549 is 0.036 µg/mL (≈ 0.163 µM). Besides, the ED50 in the assay with HT-29 and in the assay on P388 was under 5 ×10⁻⁶ ug/ml in each case.
On to `C=C1[C@@H](OC(C)=O)C[C@H]2[C@@H]3CC[C@H](C)[C@]12CC3(C)C` [SUBEROSENOL A ACETATE], for which the EC50 is 0.08 µg/mL in the assay on A549 and 0.0076 µg/mL in the assay with P388. In the assay on HT-29, this compound showed an ED50 of 3.6 ×10⁻⁴ ug/ml.
For the compound `C=C1[C@@H](O)C[C@H]2[C@@H]3CC[C@H](C)[C@]12CC3(C)C` [SUBEROSENOL A], in the assay with A549, the EC50 worked out at 0.0051 µg/mL (≈ 0.0231 µM). For the same compound, the ED50 in the assay with HT-29 and in the assay on P388 was under 5 ×10⁻⁶ ug/ml in each case.
On to `C=C1[C@H](OC(C)=O)C[C@H]2[C@@H]3CC[C@H](C)[C@]12CC3(C)C` [SUBEROSENOL B ACETATE], for which the EC50 in the assay with A549 amounted to 0.36 µg/mL; with HT-29 it was 0.005 µg/mL; in the assay on P388, 0.074 µg/mL.
For `C=C1[C@H](O)C[C@H]2[C@@H]3CC[C@H](C)[C@]12CC3(C)C` [SUBEROSENOL B], the EC50 with A549 was 0.2 µg/mL (≈ 0.908 µM); in the assay on HT-29, 2.1 µg/mL (≈ 9.53 µM); in the assay on P388, 3.4 µg/mL (≈ 15.4 µM).
